# A selection: hits, their analogues and other compounds. The true share with any hit is near 1.7%.
# DSG3 Ab inh: blocks pemphigus antibody binding to human desmoglein-3. DSG3-coupled beads, scFv-anti-DSG3-GFP binding, flow cytometry; stronger effect = lower value. binding (percent of control), % at 10 µM. 310,000 tested, 0.48% active. AID 588358;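 active = binding more than 3 SD below its plate's average and above zero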;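 note: hits lower antibody fragment binding to DSG3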
# LMPTP inh: LMPTP (human) inhibition; P24666; recombinant LMPTP-A, OMFP fluorogenic substrate, fluorescence intensity; inhibition, % at 20 µM; 360,000 tested, 0.22% active; AID 651560;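 active = compounds that cut the enzyme signal by at least half of the control window in the single-dose screen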;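 note: plate controls were DMSO wells with enzyme plus substrate for no effect and substrate without enzyme for full effect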
# Target sequence (P24666 whole entry, looked up): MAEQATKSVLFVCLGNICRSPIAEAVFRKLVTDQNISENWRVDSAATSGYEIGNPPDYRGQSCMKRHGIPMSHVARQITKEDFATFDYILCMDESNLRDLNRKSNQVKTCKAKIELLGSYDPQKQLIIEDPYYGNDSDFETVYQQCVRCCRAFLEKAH
#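 Assay system: LMPTP-A phosphatase enzyme | Input: 0.625 nM enzyme | Also added: Fluorogenic phosphatase substrate OMFP at 400 µM final | Compound dosing: One test concentration per compound, 20 µM, with 3% DMSO overall | Schedule: 50 min enzyme reaction at room temperature, protected from light | Signal: Fluorescence intensity | Benchmarks: no-enzyme and uninhibited controls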
# SUMO1-SIM PPI: alters human SUMO1 binding to SIM partners. P63165. SUMO1 binding to a labelled peptide, TR-FRET, 1 h. inhibition, % at 20 µM. 360,000 tested, 0.33% active. AID 602429; in the data active = inhibition above about 37%
# Target sequence (P63165 whole entry, looked up): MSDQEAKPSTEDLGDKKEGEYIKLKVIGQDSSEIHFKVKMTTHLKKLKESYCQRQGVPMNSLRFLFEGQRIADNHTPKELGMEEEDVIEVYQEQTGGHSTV
# Scp1 inh: inhibitors of human Scp-1 phosphatase; Q9GZU7; Recombinant Scp1, phosphopeptide, malachite green phosphate absorbance; inhibition, % at 20 µM; 340,000 tested, 0.88% active; AID 493091;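 active = inhibition above about 50% at 20 µM, limit read from the data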;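 note: plate controls were DMSO wells with enzyme for no effect and wells lacking enzyme for full effect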
# Target sequence (Q9GZU7 76-261 limits assumed): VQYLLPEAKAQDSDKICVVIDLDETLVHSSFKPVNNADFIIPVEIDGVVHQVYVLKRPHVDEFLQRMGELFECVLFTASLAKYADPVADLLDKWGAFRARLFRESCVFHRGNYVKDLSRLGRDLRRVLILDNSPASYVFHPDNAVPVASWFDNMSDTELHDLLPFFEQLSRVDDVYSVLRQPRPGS
#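 Assay system: SCP-1 catalytic fragment, aa 76-261 | Buffer or medium: Tris acetate buffer pH 5.5 with MgCl2 and Tween-20 | Compound: One concentration, 20 µM, with 1.0% DMSO | Also added: Phospho 17-mer peptide substrate | Signal: Absorbance at 630 nm | Incubation: 45 min enzyme reaction at room temperature | Measure: % inhibition of SCP-1 phosphate liberation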
# STEP inh: inhibitors of human striatal-enriched phosphatase STEP; P54829; recombinant STEP, OMFP fluorogenic substrate, fluorescence; inhibition, % at 20 µM; 360,000 tested, 0.25% active;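 active = inhibition at 20 µM, scaled per plate between control wells, above about 37%, limit read from the data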;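 note: 0% = DMSO with enzyme and substrate and 100% = substrate only without enzyme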
#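 System: STEP phosphatase, cell-free reaction; Buffer or medium: Bis-Tris pH 6.0 buffer with DTT, detergent; Incubation: 20 min at room temperature, dark; Measured by: fluorescence, 480/540 nm.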
# Scp-1 conf: confirmation of human Scp-1 phosphatase inhibitors. shares compounds with Scp1 inh. recombinant SCP-1 catalytic domain, phosphate release, malachite green absorbance. inhibition, % at 20 µM. 2,500 tested, 61% active;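 note: plate controls were DMSO with enzyme for no effect and buffer wells lacking enzyme for full effect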
# MG interference: interferes with malachite green readout, flagging false Scp-1 hits. shares compounds with Scp1 inh. Colorimetric interference counterscreen, malachite green absorbance 630 nm. apparent inhibition (interference), % at 20 µM. 2,500 tested, under 10 active;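 note: compounds added after enzyme reaction finished so only phosphate colour detection is probed; plate controls were DMSO wells with completed Scp-1 reaction for no effect and substrate wells lacking enzyme for full effect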
# Scp1 DSF: validation of human Scp-1 inhibitors by thermal shift binding. shares compounds with Scp1 inh. Recombinant SCP1, Sypro Orange thermal shift Tm. thermal shift relative to vanadate control, % at 40 µM. 1,500 tested, 25% active;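 active = substances whose mean melting-temperature shift, as a percentage of the reference inhibitor's shift, reaches about 5.3%, limit read from the data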;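 note: 0% = Tm of DMSO wells and 100% = Tm with sodium orthovanadate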
# * = called active by the depositor; ? = inconclusive; . = not tested or not shown; ! = a repeat was not active.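 Rule for the calls, unless noted: active = inhibition of at least 30% at 20 µM; inactive = the rest.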
SMILES,DSG3 Ab inh,LMPTP inh,SUMO1-SIM PPI,Scp1 inh,STEP inh,Scp-1 conf,MG interference,Scp1 DSF
Cc1cccc(NC(=O)CN2C(=O)/C(=C3\SC(=S)N(CC4CCCO4)C3=O)c3ccccc32)c1 (stereo not given),91,1,-1,-5,2,.,.,.
O=C(Cc1ccc(Br)cc1)Nc1ccccc1Cl,104,0,-1,-12,-1,.,.,.
Cc1cc(CC(=O)O)c2oc(-c3ccoc3)cc(=O)c2c1,98,.,.,75*,.,46*,-15,5
Cc1ccccc1NC(=O)CN1C(=O)S/C(=C\c2ccc(-c3cc(C(=O)O)ccc3C)o2)C1=O,100,48,11,98*,6,69*,-16,-483
NC(=O)C[n+]1cccc(C(=O)Nc2ccccc2)c1,111,-1,1,90*,-2,-6,-6,.
O=[N+]([O-])c1ccc(/C=N/Nc2ncc(Br)cn2)cc1,93,14,4,2,19,.,.,.
CCCCn1c(N)c(N(CC(C)C)C(=O)C2CC(=O)N(Cc3ccccc3)C2)c(=O)[nH]c1=O (stereo not given),95,-1,-1,-2,-1,-16,-13,.
CC1(C)CC(N2CCCC2)=CC(=[N+]2CCCC2)C1,94,-1,2,100*,-2,92*,-11,-20
COCCCn1c(C)cc(C(=O)COC(=O)C23CC4CC(CC(O)(C4)C2)C3)c1C,98,0,6,1,-2,.,.,.
Cc1c(NC(=O)CSc2nnc(Nc3ccccc3)s2)c(=O)n(-c2ccccc2)n1C,103,-1,-2,2,-4,.,.,.
C[N+]12CCCCC1[C@@H](CO)CCC2 (stereo not given in full),91,0,-5,55*,1,4,-8,.
CCc1ccc(NC(=O)COC(=O)/C=C/c2c(C)nn(C3CCS(=O)(=O)C3)c2Cl)cc1 (stereo not given),103,3,2,0,-2,.,.,.
COc1ccc2c(c1)c(=O)oc1c(C)c(OCc3ccc(C(=O)O)cc3)ccc12,?,58*,45*,93*,41*,58*,-10,-12
CCOC(=O)c1c(NC(=O)CSc2nnc(-c3c[nH]c4ccccc34)n2C)sc2c1CCCC2,105,3,1,53*,0,32*,15,3
COc1cc(C2CC(=O)NC3=C2C(=O)CC(C)(C)C3)ccc1O (stereo not given),103,-3,1,8,-3,-22,-24,.
COC(=O)C1=C(C)N(c2ccc(C)c(C)c2)/C(=C/c2ccco2)C1=O,85,3,-14,59*,2,20,-9,.
CCCCCN1CC(=O)N2C(C)c3[nH]c4ccccc4c3C[C@H]2C1=O (stereo not given in full),125,0,0,-4,32,.,.,.
COc1ccccc1C(=O)NCCC(=O)NCC(c1ccc(F)cc1)N1CCOCC1 (stereo not given),107,-9,-20,-8,-2,.,.,.
CC(NCc1ccc2c(c1)OCO2)C(=O)NC1CCCCC1 (stereo not given),96,-2,-2,-8,2,.,.,.
Fc1ccc2cnc(-c3ccccc3)c(-c3ccc(C(F)(F)F)cc3)c2c1,99,1,5,72*,1,7,-12,.
O=C(/C=C/c1ccccc1)NCc1ccco1,95,0,-4,-2,0,.,.,.
CCn1c(SCC(=O)c2ccc(C)cc2)nnc1-c1ccoc1C,99,0,0,-3,-1,.,.,.
Cc1ccc(-c2cc(C(=O)N/N=C/c3ccc(Cl)cc3)n[nH]2)o1,.,2,-6,65*,5,88*,-7,-11
COC(=O)c1ccc(C)c(NC(=O)CSc2sc3c(O)cc(=O)[nH]c3c2C#N)c1,89,38,38,68*,17,53*,-21,12*
CCOC(=O)c1sc(NC(=O)CSc2nncs2)c(C(=O)OCC)c1C,118,0,3,52*,1,-10,-16,.
SMILES,DSG3 Ab inh,LMPTP inh,SUMO1-SIM PPI,Scp1 inh,STEP inh,Scp-1 conf,MG interference,Scp1 DSF
OCCC1CN(CC2CC2)CCN1Cc1ccc(F)c(F)c1 (stereo not given),96,-1,3,-7,-1,.,.,.
COc1ccc(N2CC(C(=O)N/N=C/c3ccccc3)CC2=O)cc1 (stereo not given),104,-1,-2,14,-1,-23,-22,.
S=c1[nH]nc(COc2ccccc2)n1-c1ccc(Cl)cc1,111,0,4,51*,-4,3,-10,.
CC(C)(C)c1csc(NC(=O)CCS(=O)(=O)c2ccc(F)cc2)n1,99,0,1,.,0,.,.,.
O=C(Oc1ccccc1C(=O)N1CCOCC1)c1ccc(F)cc1,.,2,4,97*,2,0,-5,.
Cc1ccc(OCC(=O)Nc2nnc(S(=O)(=O)N3CCCCCC3)s2)cc1,98,-1,6,-3,2,.,.,.
CCn1c(COc2ccc(=O)n(-c3ccccc3)n2)n[nH]c1=S,98,-4,-5,-4,-3,.,.,.
Cc1ccc(-c2cc(C(=O)NCc3ccco3)c3ccccc3n2)o1,101,7,17,77*,8,71*,-8,5
CCOc1ccc(NC(=O)CN2CCC(n3cnc4cc(F)ccc43)CC2)cc1,104,-2,-2,-4,2,.,.,.
Cc1ccc(S(=O)(=O)N2CCCC2C(=O)OCc2ccco2)cc1 (stereo not given),88,0,11,77*,2,69*,-8,2
O=c1[nH][nH]c(=O)c2cc([N+](=O)[O-])ccc12,102,0,-30,50*!,-4,-12,-12,.
COc1cc(/C=C2\SC(=Nc3ccccc3)NC2=O)cc(Cl)c1O,96,0,-43,-11,0,.,.,.
Cc1ccc(NC(=O)/C=C/c2ccco2)nc1,100,0,-11,63*,-3,34*,-15,-5
